Screens: PubChem, several laboratories
Casp6 inh – blocks human caspase-6 cleavage activity; P55212; purified caspase-6, Z-VEID-R110 cleavage fluorescence; inhibition, % at 12.5 µM; hit rate 0.53% among 350,000; AID 686996;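 active = mean inhibition across replicates at least about 35%, with every replicate also reaching that limit, limit read from the data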
Target sequence (P55212 24-179 limits assumed): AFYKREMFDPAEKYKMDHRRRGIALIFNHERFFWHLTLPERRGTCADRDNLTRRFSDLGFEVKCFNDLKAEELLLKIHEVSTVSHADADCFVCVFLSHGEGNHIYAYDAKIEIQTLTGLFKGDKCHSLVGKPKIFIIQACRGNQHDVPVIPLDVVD
Target sequence (P55212 194-293 limits assumed): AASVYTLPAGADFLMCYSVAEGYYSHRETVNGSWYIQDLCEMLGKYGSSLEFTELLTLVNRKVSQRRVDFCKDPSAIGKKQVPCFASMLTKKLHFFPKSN
LMPTP inh – LMPTP (human) inhibition. recombinant LMPTP-A, OMFP fluorogenic substrate, fluorescence intensity. P24666. inhibition, % at 20 µM. hit rate 0.22% among 360,000;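 active = compounds that cut the enzyme signal by at least half of the control window in the single-dose screen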
Target sequence (P24666 whole entry, looked up): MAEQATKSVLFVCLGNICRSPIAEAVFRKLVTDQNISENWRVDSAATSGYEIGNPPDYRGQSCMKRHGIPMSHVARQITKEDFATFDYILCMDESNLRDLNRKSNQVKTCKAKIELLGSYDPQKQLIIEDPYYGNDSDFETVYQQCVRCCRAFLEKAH
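material = LMPTP-A | quantity = 0.625 nM enzyme | reagent = OMFP substrate, 400 µM final | buffer or medium = Bis-Tris pH 6.0, DTT, detergent | detection = endpoint fluorescence intensity from OMFP dephosphorylation | dosing = single 20 µM dose | read-out basis = % inhibition relative to no-enzyme and uninhibited control wells | control set = no-enzyme and uninhibited controls | timing = 50 min at room temperature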
DNMT1 block – inhibitors of human DNMT1. P26358. DNMT1 molecular beacon, Hinp1I cleavage, fluorescence. inhibition (reported as % activation of signal), % at 10 µM. hit rate 0.83% among 360,000. AID 588458; in the data active = inhibition above about 50%
SUMO1 PPI mod – modulators of human SUMO1-mediated protein-protein interactions | P63165 | SUMO1 binding to a labelled peptide, TR-FRET, 1 h | inhibition, % at 20 µM | hit rate 0.33% among 360,000 | AID 602429; in the data active = inhibition above about 37%
Scp-1 inhibitor – inhibitors of human Scp-1 phosphatase; Q9GZU7; Recombinant Scp1, phosphopeptide, malachite green phosphate absorbance; inhibition, % at 20 µM; hit rate 0.88% among 340,000; AID 493091;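 active = inhibition above about 50% at 20 µM, limit read from the data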
Target sequence (Q9GZU7 76-261 limits assumed): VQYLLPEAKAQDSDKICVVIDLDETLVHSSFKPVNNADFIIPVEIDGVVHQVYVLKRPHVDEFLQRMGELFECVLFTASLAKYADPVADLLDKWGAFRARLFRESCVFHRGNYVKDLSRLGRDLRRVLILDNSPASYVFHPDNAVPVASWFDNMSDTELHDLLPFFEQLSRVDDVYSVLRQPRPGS
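Incubation: 45 min enzyme reaction at room temperature / System: truncated SCP-1 phosphatase (76-261aa) / Reagent: Phospho 17-mer peptide substrate / Buffer or medium: Acidic Tris acetate buffer with magnesium and detergent / Signal: absorbance at 630 nm / Doses: one concentration, 20 µM, with 1.0% DMSO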
STEP block – inhibitors of human striatal-enriched phosphatase STEP; AID 588621; P54829; hit rate 0.25% among 360,000; recombinant STEP, OMFP fluorogenic substrate, fluorescence; inhibition, % at 20 µM;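 active = inhibition at 20 µM, scaled per plate between control wells, above about 37%, limit read from the data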
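Also added – OMFP at 25 µM · Test system – STEP tyrosine phosphatase · Technique – FITC-channel fluorescence of OMFP product · Schedule – 20 min at room temperature, dark · Evaluation – control-normalized % inhibition with plate pattern correction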
A number is an active result; – = inactive; · = no result shown; ! = not confirmed by another sample. Compounds with a hit are over-represented: about 1.7% of the library has one in this group of screens.

SMILES	Casp6 inh	LMPTP inh	DNMT1 block	SUMO1 PPI mod	Scp-1 inhibitor	STEP block
CCC1CCc2c(sc(N)c2C(N)=O)C1 (stereo unspecified)	–	–	–	47	–	–
CCCCCCCCCCCCCCCC[n+]1cccc(C(=O)N(CC)CC)c1	–	–	–	38!	–	–
CCOc1cc(Br)c(/C=C2/C(=O)N(C)C(=S)N2CC(=O)OC)cc1OC	–	–	–	–	–	–
CSc1ccccc1OCc1cc(C(=O)N2CCc3c(Cl)cccc3C2)no1	64	–	–	–	–	–
CCC(=O)N1N=C(c2ccc(NS(=O)(=O)c3ccc(C)cc3)cc2)CC1c1ccco1 (stereo unspecified)	–	–	–	–	–	–
COC(=O)c1ccc(Nc2nc(-c3ccncc3)nc3ccccc23)cc1	–	–	–	–	–	–
O=C(NCc1ccccc1C(F)(F)F)c1cccc2c1C(=O)c1ccc(N3CCC(N4CCCCC4)CC3)cc1S2(=O)=O	–	–	–	50	·	–
COc1ccc(Cl)cc1Nc1nc(-c2sc(NC(=O)CC(C)C)nc2C)cs1	–	–	–	55	–	–
O=C1c2ccccc2C(=O)c2[nH]c(=O)[nH]c21	83	–	–	–	–	–
N#Cc1cccc(NC(=O)CSc2n[nH]c(=O)[nH]c2=O)c1	–	–	–	–	–	–
CCOC(=O)c1sc(NC(=O)c2ccc(OC(C)=O)cc2)nc1C	–	–	–	–	–	–
CCn1c(=NC(=O)c2ccc(S(=O)(=O)N3CCOCC3)cc2)sc2cccc(OC)c21	·	–	–	43	–	–
CCN1/C(=C/c2cccc[n+]2C)Sc2ccc(OC)cc21	–	–	–	–	108.9	–
COc1ccc(Nc2nc3c(C)cccn3c(=O)c2C=O)cc1	–	–	–	–	–	–
COc1cc(N)c2ncccc2c1Cl	56	–	–	–	–	–
Cc1ccc(S(=O)(=O)N2CCOCC2)cc1C(=O)N1CCc2ccccc21	–	–	–	–	–	–
Cc1ccc(S(=O)(=O)n2c(C)nc3ccccc32)cc1	40.7	–	–	–	–	–
COc1ccc(NC2=C(NCCO)C(=O)c3ccccc3C2=O)cc1	88	–	–	–	–	–
CN(CCc1ccccn1)C(=O)CC1C(=O)NCCN1Cc1ccccc1C(F)(F)F (stereo unspecified)	–	–	–	–	–	–
O=C1CN(C(=O)NCC(=O)N[C@H](C(=O)O)c2ccccc2)c2ccccc2N1	–	–	–	–	–	–
CCCCCC(=O)Nc1nc(C)c(-c2csc(Nc3cc(Cl)ccc3C)n2)s1	–	–	–	81	–	–
Cc1ccc(CN2CC(=O)N3[C@H](C2)[C@H](c2ccc(-c4ccccc4F)cc2)[C@@H]3CO)cc1	–	·	·	·	·	·
CCOC(=O)c1cc(-c2ccc(/C=C3/C(=O)NC(=O)C(C#N)=C3C)o2)ccc1Cl	–	–	–	–	81	–
CCN1C(=O)/C(=C\c2cn(-c3ccccc3)nc2-c2cccnc2)SC1=S	–	–	53.3	–	–	–
Cc1nn(C)c(Cl)c1CN1CCCC(C(=O)Nc2cccc(-n3cccn3)c2)C1 (stereo unspecified)	–	–	–	–	–	–
SMILES	Casp6 inh	LMPTP inh	DNMT1 block	SUMO1 PPI mod	Scp-1 inhibitor	STEP block
CCOC(=O)/C(C)=C1\NC(C)(C)Cc2ccccc21	–	–	–	–	100.8	–
CC(C)CCn1c(=O)c2ccccc2n2c(CCC(=O)NC3CCN(Cc4ccccc4)CC3)nnc12	–	–	–	–	–	–
Cc1cccc(N2CCN(C(=O)CN3C(=O)NC(C)(C4CC4)C3=O)CC2)c1C (stereo unspecified)	–	–	–	45	–	–
CCC(Sc1nc2n[nH]c(C)c2c(=N)n1-c1cccc(Cl)c1C)C(=O)N(CC)CC (stereo unspecified)	·	–	–	–	–	–
COCC(=O)N/N=C/c1ccc(Sc2nc3ccccc3s2)o1	·	–	–	–	–	–
COC(=O)[C@H](C)NC(=O)NCCC1=CCCCC1	–	–	–	–	–	–
COc1cccc(NS(=O)(=O)c2ccc3[nH]cc(C(=O)N(C)Cc4ccco4)c(=O)c3c2)c1	·	–	–	–	–	–
O=C(NCc1ccc(Cl)cc1Cl)c1ccc2nc[nH]c2c1	·	–	–	–	–	–
CN(C)c1ccc(NC(=O)CSc2nnc(-c3ccco3)c(-c3ccco3)n2)cc1	–	–	–	–	–	–
O=C(N/N=C/c1ccc([N+](=O)[O-])s1)c1cccc(Br)c1	·	75	–	–	97	55
COc1cccc(CNC(=O)CCn2ccc3cc(S(=O)(=O)N4CCCC4)ccc32)c1	70	–	–	–	–	–
CCOC(=O)C1=C(O)/C(=C/c2ccc(OCC(=O)O)c(OC)c2)SC1=Nc1ccc(OCC)cc1	37	–	–	–	–	–
COc1cccc(NC(=O)Cc2csc(NC(=O)Nc3ccccc3OC)n2)c1	–	–	–	–	–	–
CCCCCC(=O)Nc1nc(C)c(-c2csc(Nc3cc(OC)ccc3OC)n2)s1	–	–	–	–	–	–
O=C(O)c1ccc(/C=N\Nc2ccccn2)cc1	–	–	–	–	–	–
O=C(CSc1nc2c(cnn2-c2ccccc2)c(=O)[nH]1)N1CCCCC1	–	–	–	–	–	–
CCCCS(=O)(=O)N1CCCC(C(=O)Oc2ccccc2)C1 (stereo unspecified)	–	–	–	–	–	–
O=C(CN1C(=O)S/C(=C/C=C/c2ccccc2)C1=O)Nc1ccc(C(=O)O)cc1	–	–	–	–	–	–
CCOc1cc(/C=C(\C(=O)O)c2ccc(S(=O)(=O)N3CCCC3)s2)ccc1OC	–	–	–	–	–	–
C[C@H]1CN([C@@H](C)CO)C(=O)Cc2cc(NC(=O)CCC(F)(F)F)ccc2O[C@@H]1CN(C)S(C)(=O)=O	–	·	·	·	·	·
CN(N=Nc1ccc([N+](=O)[O-])cc1)c1ccccc1	–	–	–	–	–	–
Cc1ccccc1NC(=O)CSc1nnc(-c2ccco2)c(-c2ccco2)n1	·	–	106	–	68	–
COc1ccc(-n2c(NNC(C)=O)nc3sc4c(c3c2=O)CCCC4)cc1	68.5	–	–	–	–	–
C=CCN1C(=O)OC2(CCCCC2)C1(C)O (stereo unspecified)	·	–	–	–	–	–
COc1ccccc1-c1ccc([C@@H]2[C@H]3CN(C(=O)NC4CCCC4)CCCCN3[C@H]2CO)cc1	–	·	·	·	·	·
